From ChEMBL document CHEMBL3272093, “Antibacterial halogenoacetyl derivatives of amino acids and simple peptides” (1977) come the findings set out here.

One test concerns Staphylococcus aureus. The test is described as follows: Antibacterial activity against Staphylococcus aureus assessed as inhibition of growth after 18 hrs by broth culture method. The format is functional. In outline:
(§1)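 Broth dilution in 0.5 mL Sensitivity Test Broth, inoculated with 0.2 mL of a 10^-4 dilution of an 18-h broth culture. MIC read after 18-h incubation as the lowest concentration preventing growth.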

The next test deals with Escherichia coli. As to the kind of experiment: Antibacterial activity against Escherichia coli assessed as inhibition of growth after 18 hrs by broth culture method. The format is functional. The essentials:
as §1

For test [1], the target named is D-alanyl-D-alanine carboxypeptidase (Streptomyces sp. R61) (UniProt P15555). As to the kind of experiment: Inhibition of Streptomyces R61 DD-carboxypeptidase using Ac2-L-Lys-D-Ala-D-Ala as substrate at 10 to 100 ug/ml. The essentials: (§2)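 Enzymes tested for release of D-alanine, measured with D-amino acid oxidase. Compounds assayed at 10 and 100 μg/mL. Substrates: Ac2-L-Lys-D-Ala-D-Ala for the Streptomyces R61 enzyme; UDP-N-acetylmuramyl-L-alanyl-meso-diaminopimeloyl-D-alanyl-D-alanine for the B. stearothermophilus and S. typhimurium enzymes.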
D-alanyl-D-alanine carboxypeptidase (Streptomyces sp. R61), sequence (P15555 whole entry): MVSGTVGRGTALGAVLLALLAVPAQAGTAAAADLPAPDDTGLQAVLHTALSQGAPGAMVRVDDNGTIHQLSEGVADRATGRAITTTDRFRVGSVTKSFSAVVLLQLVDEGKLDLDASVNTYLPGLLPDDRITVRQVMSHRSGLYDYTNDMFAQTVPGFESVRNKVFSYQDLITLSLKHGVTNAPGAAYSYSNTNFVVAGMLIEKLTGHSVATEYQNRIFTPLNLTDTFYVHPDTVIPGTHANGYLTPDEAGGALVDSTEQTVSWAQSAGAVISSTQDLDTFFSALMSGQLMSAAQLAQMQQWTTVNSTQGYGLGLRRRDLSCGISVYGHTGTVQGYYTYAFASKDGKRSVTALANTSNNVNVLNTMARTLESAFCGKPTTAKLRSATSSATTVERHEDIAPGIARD

In test [2] the target is T1, D-alanyl-D-alanine carboxypeptidase DacA (Geobacillus stearothermophilus) (UniProt Q05523).
T1 sequence (whole entry): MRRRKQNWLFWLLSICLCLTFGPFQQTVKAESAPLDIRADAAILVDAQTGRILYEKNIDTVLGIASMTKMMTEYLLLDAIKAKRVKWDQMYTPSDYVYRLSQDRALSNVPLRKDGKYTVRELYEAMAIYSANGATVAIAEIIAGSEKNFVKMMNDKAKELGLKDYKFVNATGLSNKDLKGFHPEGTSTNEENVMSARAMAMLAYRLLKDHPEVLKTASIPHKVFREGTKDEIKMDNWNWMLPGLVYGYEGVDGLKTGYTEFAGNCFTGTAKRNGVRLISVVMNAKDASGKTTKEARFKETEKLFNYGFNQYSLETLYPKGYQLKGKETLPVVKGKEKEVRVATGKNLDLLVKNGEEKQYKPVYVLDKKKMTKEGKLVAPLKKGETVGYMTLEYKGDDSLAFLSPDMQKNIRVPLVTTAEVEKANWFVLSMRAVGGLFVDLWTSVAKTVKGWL
The test is described as follows: Inhibition of Bacillus stearothermophilus DD-carboxypeptidase using UDP-N-acetylmuramyl-L-alanyl-meso-diaminopimeloyl-D-alanyl-D-alanine as substrate at 10 to 100 ug/ml. In outline:
as §2

Test [3] relates to Salmonella enterica subsp. enterica serovar Typhimurium. As to the kind of experiment: Inhibition of Salmonella typhimurium DD-carboxypeptidase using UDP-N-acetylmuramyl-L-alanyl-meso-diaminopimeloyl-D-alanyl-D-alanine as substrate at 10 to 100 ug/ml. In outline: as §2

Converted amounts (≈) assume the structure as drawn. The source made the active and inactive calls. The calls are words filed in the database; no cut-off is given here.

In general, MIC refers to the lowest concentration that inhibits growth of the organism. As to `C[C@@H](NC(=O)[C@H](CCCCNC(=O)OC(C)(C)C)NC(=O)CI)C(=O)OC(C)(C)C`, the MIC in the test with Staphylococcus aureus was 15 µg/mL (≈ 27.7 µM); in the test on Escherichia coli it was above 500 µg/mL. Further, the inhibition result in test [1], in test [2] and in test [3] was “inactive” throughout.
As to `O=C(CI)NCCCCC(=O)OCc1ccccc1`, the results for the MIC in the test with Staphylococcus aureus and with Escherichia coli were below 0.4 µg/mL and 62 µg/mL (≈ 165 µM), respectively. Further, the inhibition result in test [1], in test [2] and in test [3] was “inactive” each time.
With `C[C@@H](NC(=O)[C@H](CCCCN1C(=O)c2ccccc2C1=O)NC(=O)CI)C(=O)N[C@H](CCC(=O)OC(C)(C)C)C(=O)OC(C)(C)C`, the values for the minimum inhibitory concentration (MIC) with Staphylococcus aureus and in the test on Escherichia coli were 62 µg/mL (≈ 81.9 µM) and above 500 µg/mL, respectively. The inhibition entry in test [1], in test [2] and in test [3] was “inactive” each time.
Take `CC(=O)NCCCC[C@H](NC(=O)CI)C(=O)N[C@H](C)C(=O)N[C@H](C)C(=O)OC(C)(C)C`: the MIC in the test with Staphylococcus aureus was 500 µg/mL (≈ 902 µM); in the test with Escherichia coli, above 500 µg/mL. In addition, the inhibition result in test [1], in test [2] and in test [3] was “inactive” each time.
Take `C[C@@H](NC(=O)[C@H](CCCCN1C(=O)c2ccccc2C1=O)NC(=O)CI)C(=O)N[C@H](C)C(=O)OC(C)(C)C`: the MIC with Staphylococcus aureus is 62 µg/mL (≈ 96.5 µM); in the test on Escherichia coli, above 500 µg/mL. Besides, the inhibition result in test [1], in test [2] and in test [3] was “inactive” throughout.
For `C[C@@H](NC(=O)[C@@H](C)NC(=O)[C@H](CCCCN1C(=O)CCC1=O)NC(=O)CI)C(=O)O`, the MIC in the test on Staphylococcus aureus is 500 µg/mL (≈ 929 µM); in the test on Escherichia coli, above 500 µg/mL. Also, the inhibition result in test [1], in test [2] and in test [3] was “inactive” throughout.
Take `COC(=O)CCCCNC(=O)CI`: the minimum inhibitory concentration (MIC) amounted to 3.7 µg/mL (≈ 12.4 µM) in the test on Staphylococcus aureus and 7.5 µg/mL (≈ 25.1 µM) in the test with Escherichia coli. The inhibition entry in test [1], in test [2] and in test [3] was “inactive” in each case.
Consider `O=C(CI)NCCC(=O)OCc1ccccc1`, for which the MIC in the test with Staphylococcus aureus is 7.5 µg/mL (≈ 21.6 µM); in the test on Escherichia coli it was 500 µg/mL (≈ 1440 µM). For the same molecule, the inhibition result in test [1], in test [2] and in test [3] was “inactive” each time.
Consider `C[C@@H](NC(=O)[C@@H](C)NC(=O)CI)C(=O)O`, for which the minimum inhibitory concentration (MIC) with Staphylococcus aureus was 500 µg/mL (≈ 1520 µM); with Escherichia coli, above 500 µg/mL. The inhibition result in test [1], in test [2] and in test [3] was “inactive” throughout.
